Values belong to the compound of their own block, whether it stands above or below them.
Tests used:
[1] = biological target: T1, 5-hydroxytryptamine receptor 1A (Rattus norvegicus, UniProt P19327); experiment: Compound was evaluated for its binding affinity against 5-hydroxytryptamine 1A receptor from rat cerebral cortex; assay type: tissue-based
T1 sequence (P19327 whole entry): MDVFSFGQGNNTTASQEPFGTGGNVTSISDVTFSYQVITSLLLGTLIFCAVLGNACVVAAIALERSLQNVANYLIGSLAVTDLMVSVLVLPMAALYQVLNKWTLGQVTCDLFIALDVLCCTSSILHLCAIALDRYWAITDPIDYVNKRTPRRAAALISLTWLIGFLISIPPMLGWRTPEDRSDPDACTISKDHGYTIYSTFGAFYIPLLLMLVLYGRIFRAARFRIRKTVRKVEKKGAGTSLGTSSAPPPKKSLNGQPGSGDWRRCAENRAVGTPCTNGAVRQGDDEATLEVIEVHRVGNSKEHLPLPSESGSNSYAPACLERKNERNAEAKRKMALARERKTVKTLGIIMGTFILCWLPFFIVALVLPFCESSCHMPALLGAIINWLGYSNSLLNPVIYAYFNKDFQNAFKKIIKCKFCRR

Rattus norvegicus [2] = experiment: compound was tested for antipsychotic activity by conditioned avoidance response(CAR) assay in rats with a pretreatment period of 30 min upon intra peritoneal administration at a concentration of 1 mg/kg.; assay type: functional
In short: (§1)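 Trained rats (N = 4) were run in 1-h sessions on two consecutive days, with the experimenter blind to drug and dose. Fed rats had food and water until placed in the test chambers. Fasted rats had no food overnight before the experiment.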

Rattus norvegicus [3] = experiment: compound was tested for antipsychotic activity by conditioned avoidance response(CAR) assay in rats with a pretreatment period of 30 min upon intra peritoneal administration at a concentration of 5 mg/kg.; assay type: functional
In short: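 Rat conditioned avoidance test modified from Martin et al. Trained rats (N = 4) were run in 1-h sessions on two consecutive days. Fed animals had food and water until placed in the test chambers. Dosing was ip with 30 min pretreatment, and activity was expressed as percent inhibition at the stated dose.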

[4] = biological target: T2, Adrenergic receptor alpha-1 (Rattus norvegicus, UniProt P15823+P23944+P43140); experiment: Binding affinity against Alpha-1 adrenergic receptor from rat cerebral cortex; assay type: tissue-based
T2 sequence (P15823 whole entry): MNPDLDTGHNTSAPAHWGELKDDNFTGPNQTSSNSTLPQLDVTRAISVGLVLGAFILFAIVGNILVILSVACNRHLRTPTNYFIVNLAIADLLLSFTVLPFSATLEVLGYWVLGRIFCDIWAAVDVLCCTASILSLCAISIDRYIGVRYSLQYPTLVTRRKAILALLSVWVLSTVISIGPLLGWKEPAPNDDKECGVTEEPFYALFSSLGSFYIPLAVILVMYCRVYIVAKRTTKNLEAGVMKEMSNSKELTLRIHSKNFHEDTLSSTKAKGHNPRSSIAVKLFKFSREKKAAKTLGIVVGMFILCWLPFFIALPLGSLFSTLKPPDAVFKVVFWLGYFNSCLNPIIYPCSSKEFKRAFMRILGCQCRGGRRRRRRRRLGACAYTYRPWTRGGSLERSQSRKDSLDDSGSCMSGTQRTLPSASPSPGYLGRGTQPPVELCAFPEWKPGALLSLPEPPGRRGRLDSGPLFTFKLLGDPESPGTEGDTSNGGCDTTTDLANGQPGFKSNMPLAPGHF
T2 sequence (P23944 whole entry): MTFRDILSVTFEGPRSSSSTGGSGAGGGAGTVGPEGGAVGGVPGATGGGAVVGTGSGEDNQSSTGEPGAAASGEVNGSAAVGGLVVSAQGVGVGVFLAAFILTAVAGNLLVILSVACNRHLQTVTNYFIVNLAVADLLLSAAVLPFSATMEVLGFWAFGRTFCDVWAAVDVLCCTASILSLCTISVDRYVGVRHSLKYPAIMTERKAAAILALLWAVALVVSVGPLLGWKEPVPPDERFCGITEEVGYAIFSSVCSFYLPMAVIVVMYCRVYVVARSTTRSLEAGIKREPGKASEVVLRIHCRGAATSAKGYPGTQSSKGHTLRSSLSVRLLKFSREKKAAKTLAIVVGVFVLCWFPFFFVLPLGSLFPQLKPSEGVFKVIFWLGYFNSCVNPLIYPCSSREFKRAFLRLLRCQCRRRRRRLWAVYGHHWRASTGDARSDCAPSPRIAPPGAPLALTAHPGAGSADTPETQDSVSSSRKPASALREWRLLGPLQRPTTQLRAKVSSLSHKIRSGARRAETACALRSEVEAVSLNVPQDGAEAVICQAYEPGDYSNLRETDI
T2 sequence (P43140 whole entry): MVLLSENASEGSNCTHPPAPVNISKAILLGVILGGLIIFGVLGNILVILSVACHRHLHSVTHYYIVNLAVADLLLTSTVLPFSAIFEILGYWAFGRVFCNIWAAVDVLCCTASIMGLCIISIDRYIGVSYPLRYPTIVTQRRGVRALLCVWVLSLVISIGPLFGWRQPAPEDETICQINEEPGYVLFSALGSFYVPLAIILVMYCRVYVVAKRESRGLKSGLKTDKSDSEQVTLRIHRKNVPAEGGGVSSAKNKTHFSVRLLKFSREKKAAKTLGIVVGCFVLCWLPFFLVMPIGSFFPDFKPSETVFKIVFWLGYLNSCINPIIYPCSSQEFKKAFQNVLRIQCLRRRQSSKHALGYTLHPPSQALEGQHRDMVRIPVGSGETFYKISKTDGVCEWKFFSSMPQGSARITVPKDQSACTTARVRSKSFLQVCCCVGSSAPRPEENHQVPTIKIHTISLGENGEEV

Rattus norvegicus [5] = experiment: compound was tested for antipsychotic activity by conditioned avoidance response(CAR) assay in rats with a pretreatment period of 30 min upon peroral administration at a concentration of 20 mg/kg.; assay type: functional; details: route oral; in short: as §1
Rattus norvegicus [6] = experiment: Percent catalepsy in male Spargue-Dawley rat at pretreatment time 60 mins and when administered ip at dose 50 mg/kg; assay type: functional; details: route intraperitoneal
In short: (§2)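 Catalepsy in rats, groups of five per drug treatment, scored blind to drug and dose. Each session included a saline or vehicle negative control and a haloperidol 2 mg/kg positive control. Deaths during the experiment were recorded in the catalepsy column as number dead out of five.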

Rattus norvegicus [7] = experiment: compound was tested for antipsychotic activity by conditioned avoidance response(CAR) assay in rats with a pretreatment period of 30 min upon intra peritoneal administration at a concentration of 5 mg/kg; assay type: functional; in short: as §1
Rattus norvegicus [8] = experiment: Percent catalepsy in male Spargue-Dawley rat at pretreatment time 240 mins and when administered ip at dose 50 mg/kg (4/5L denotes that four rats out of five died during the course of experiment); assay type: functional; details: route intraperitoneal
In short: (§3)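 Catalepsy scored in groups of five rats per drug treatment, with the experimenter blind to drug and dose, in a quiet room. Each session included two control groups: saline (or vehicle) as negative control and haloperidol 2 mg/kg as positive control. Deaths during the experiment were recorded as lethality (e.g., 3/5L) in place of percent catalepsy.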

Rattus norvegicus [9] = experiment: compound was tested for antipsychotic activity by conditioned avoidance response(CAR) assay in rats with a pretreatment period of 30 min upon intra peritoneal administration at a concentration of 13.4 mg/kg.; assay type: functional; in short: as §1
Rattus norvegicus [10] = experiment: compound was tested for antipsychotic activity by conditioned avoidance response(CAR) assay in rats with a pretreatment period of 30 min upon intra peritoneal administration at a concentration of 7.5 mg/kg.; assay type: functional; in short: as §1
Rattus norvegicus [11] = experiment: Percent catalepsy in male Spargue-Dawley rat at pretreatment time 60 mins and when administered ip at dose 50 mg/kg (3/5L denotes that three rats out of five died during the course of experiment); assay type: functional; details: route intraperitoneal; in short: as §3
Rattus norvegicus [12] = experiment: compound was tested for antipsychotic activity by conditioned avoidance response(CAR) assay in rats with a pretreatment period of 30 min upon intra peritoneal administration.; assay type: functional; in short: as §1
Rattus norvegicus [13] = experiment: Percent catalepsy in male Spargue-Dawley rat at pretreatment time 60 mins and administered ip at dose 50 mg/kg; assay type: functional; details: route intraperitoneal; in short: as §2
[14] = biological target: T1, 5-hydroxytryptamine receptor 1A; experiment: Compound was evaluated for its binding affinity with 5-hydroxytryptamine 1A receptor using membranes prepared from rat cerebral cortex; assay type: tissue-based
In short: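 Membranes from male Wistar rat cerebral cortex: homogenized in HEPES-buffered 0.3 M sucrose, P2 pellet incubated 30 min at 25 °C, resuspended in 3 mM phosphate buffer pH 7.5. Labeled with 3 nM [3H]-8-OH-DPAT for 20 min at 25 °C. Nonspecific binding defined with 1 μM serotonin.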

[15] = biological target: T2, Adrenergic receptor alpha-1; experiment: Compound was evaluated for its binding affinity with Alpha-1 adrenergic receptor using membranes prepared from rat cerebral cortex; assay type: tissue-based
Rattus norvegicus [16] = experiment: compound was tested for antipsychotic activity by conditioned avoidance response(CAR) assay in rats with a pretreatment period of 30 min upon intra peritoneal administration at a concentration of 15 mg/kg; assay type: functional; in short: as §1
Rattus norvegicus [17] = experiment: compound was tested for antipsychotic activity by conditioned avoidance response(CAR) assay in rats with a pretreatment period of 30 min upon intra peritoneal administration at a concentration of 15 mg/kg.; assay type: functional
Rattus norvegicus [18] = experiment: compound was tested for antipsychotic activity by conditioned avoidance response(CAR) assay in rats with a pretreatment period of 60 min upon peroral administration at a concentration of 10 mg/kg.; assay type: functional; details: route oral; in short: as §1

Ki [1]: 0.34 nM | Ki [4]: 21 nM
Compound: O=C(c1cccc(CN2CCN(C3COc4ccccc4O3)CC2)c1)N1CCCCC1 (stereo not given)
inhibition in vivo at 1 mg/kg (Rattus norvegicus [2]): -2.6% | inhibition in vivo at 5 mg/kg (Rattus norvegicus [3]): -93.8% | inhibition in vivo at 20 mg/kg (Rattus norvegicus [5]): -68.2% | Catalepsy (Rattus norvegicus [6]): 29%

Ki [4]: 6.7 nM
Compound: CC(C)Oc1ccccc1N1CCN(Cc2cccc(S(=O)(=O)N3CCCCC3)c2)CC1
inhibition in vivo at 5 mg/kg (Rattus norvegicus [7]): -6.7%

Compound: CC(C)Oc1ccccc1N1CCN(Cc2cccc(C(=O)N3CCCC3)c2)CC1
Catalepsy (Rattus norvegicus [8]): 0% | Ki [1]: 3.6 nM | inhibition in vivo at 13.4 mg/kg (Rattus norvegicus [9]): -79.4% | inhibition in vivo at 1 mg/kg (Rattus norvegicus [2]): -44.8% | inhibition in vivo at 7.5 mg/kg (Rattus norvegicus [10]): -98.3% | Catalepsy (Rattus norvegicus [11]): 0% | Ki [4]: 1.9 nM

Ki [1]: 0.71 nM | Ki [4]: 8.2 nM
Compound: CCOc1ccccc1N1CCN(Cc2cccc(C(=O)N3CCCCCC3)c2)CC1
ED50 (Rattus norvegicus [12]): 1.26 mg/kg | Catalepsy (Rattus norvegicus [13]): 47.5%

Ki [14]: 2.5 nM | Ki [15]: 2.7 nM
Compound: O=C(c1cccc(CN2CCN(c3nsc4ccccc34)CC2)c1)N1CCCCC1
inhibition in vivo at 5 mg/kg (Rattus norvegicus [3]): -89.6% | Catalepsy (Rattus norvegicus [6]): 74%

Ki [4]: > 1000 nM
Compound: O=C(c1cccc(CN2CCNCC2)c1)N1CCCCC1
inhibition in vivo at 15 mg/kg (Rattus norvegicus [16]): -30.2%

Ki [1]: 3.4 nM | Ki [4]: 1.7 nM
Compound: CC(C)Oc1ccccc1N1CCN(Cc2cccc(C(=O)N3CCc4ccccc43)c2)CC1
inhibition in vivo at 15 mg/kg (Rattus norvegicus [17]): -95.8% | inhibition in vivo at 10 mg/kg (Rattus norvegicus [18]): -1.4% | inhibition in vivo at 1 mg/kg (Rattus norvegicus [2]): -1.6%
